The record followed here is the EternaBench riboswitch data.

A word on the apparent Kd: it is the concentration giving half-maximal binding under the conditions of the assay.

The series relates to MS2 coat protein. As to the kind of experiment: apparent Kd, MS2 coat protein; higher = weaker binding; RNA-MaP array; FMN 200 µM where present. The procedure, abridged:
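Designs were transcribed by stalled E. coli RNA polymerase on Illumina sequencing-chip clusters. They were titrated with SNAP-549-labelled MS2 coat protein from 0.7 or 1.5 nM, doubling to 3 µM, without and then with constant ligand. Buffer: 100 mM Tris-HCl pH 7.5, 80 mM KCl, 4 mM MgCl2, BSA, DTT, yeast tRNA, Tween-20. Green signal was normalised to red-channel RNA signal and control-cluster median Fmax. Apparent Kd is the median of filtered per-cluster binding-curve fits.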

Where [1] appears, read: designed as: OFF switch for flavin mononucleotide, no ligand.
[2] abbreviates: ligand present: flavin mononucleotide, designed as: OFF switch for flavin mononucleotide.
The mark [3] stands for this setting: designed as: ON switch for flavin mononucleotide, no ligand.
Setting [4] is: ligand present: flavin mononucleotide, designed as: ON switch for flavin mononucleotide.

Take “CCUAUGUGAGGAUAUCACUGGUCUUUUCAUUGGAUGAUUAGUGAGAAGGCACAUGAGGAUCACCCAUGUCGGUG”: the “apparent Kd” value under setting [1] amounted to 0.0289 µM and the “apparent Kd” value under setting [2] came to 0.0243 µM.
In the same order, the values of “AACAGUACAGGAUAUACAUGAGGAUCACCCAUGUGAUCAUCAAGUGCCGUAGCACGAAGUAGAAGGGUACUGGA” are 0.207 µM and 0.057 µM.
On to “GCCAUCACAUGAGGAUAUGCUCGGGUUUCCCGAGCAGAAGGCAUGUCAUAGGACAUGAGGAUCACCCAUGUAGUUAAGAUGGCA”, for which the “apparent Kd” value under setting [3] was 0.507 µM and the “apparent Kd” value under setting [4] turned out to be 0.0171 µM.
As to “AAAAUCGAAGGAUAUACAUAUCCUUUAGCGGCAAUGCCGCGACAUGAGGAUCACCCAUGUAGAAGGUCGUAAAA”, the “apparent Kd” value under setting [1] stood at 0.0276 µM and the “apparent Kd” value under setting [2] was 0.0315 µM.
On to “GGUGCCAUGUAGAAGGCAGAUCUGAUUCAGAUCUGAGGAUAUACAUGAGGAUCACCCAUGUAAGGGCACCGCACGAGAGUGCAA”, for which the “apparent Kd” value under setting [1] was 0.00656 µM and the “apparent Kd” value under setting [2] was determined as 0.0102 µM.
The like results for “CCCUAGGUAGGAUAUACUUGGGCUCGGCUGAUGUGCCUAAAACAUGAGGAUCACCCAUGUAGAAGGACUAAGGC” were, in that order, 0.0124 µM and 0.0108 µM.
Consider “GUAGCUAUCGGAGGAUAUUCAUACCGGAAACGGACAUGAGGAUCACCCAUGUCGCGAAAGCGUUGGGAGAAGGCCGAUAGCUAC”, for which the “apparent Kd” value is 0.237 µM under setting [3] and 0.0214 µM under setting [4].
For “ACAUGCAUAGCGAUAUGAUCGAGAGAUCAUGUCGCUAAAUUUAGAAGGACAUGAGGAUCACCCAUGUAGGAUAUGGGAGCAUGC”, the “apparent Kd” value amounted to 0.0879 µM under setting [3] and 0.0171 µM under setting [4].
The like results for “GUAGGGAUUACAUGAGGAUCACCCAUGUCAGAACGGGUAAUCAGAAGGUAUUAUUAGGGAGAGGGUAAGGAUAUGAUUUUUUAU” were, in that order, 0.433 µM and 0.344 µM.
For “UUUUUACAUGAGGAUCACCCAUGUCAGGAUAUGGUUAUAUUUUAUUAUUUUAUUUUUUCCAGAAGGGACUAUUA”, the “apparent Kd” value came out at 0.343 µM under setting [1] and 0.162 µM under setting [2].
For “GGAGCACACAUUAACAUGAGGAUCACCCAUGUCAAAAGACAUGAGGAUAUGGAUACGAAAAGGAUCCAGAAGGCAUGGUGCUCC”, the “apparent Kd” value under setting [3] amounted to 0.693 µM and the “apparent Kd” value under setting [4] was 0.0725 µM.
The like results for “GGGUACGUUUCGUAGCAGUGUCAUCGAGAAGGCCCUGACAUGAGGAUCACCCAUGUUGUUACAUGGGAGGAUAUCGAUGAUCCC” were, in that order, 0.0536 µM and 0.00836 µM.
Regarding “GGUCCGCACUAGAAGGGUGACAUGAGGAUCACCCAUGUGCACUUCCGCUCUUAGCGGAAAGUGCCACAGGAUAUAGUGUGGAUU”, the “apparent Kd” value reads like this: under setting [3], 0.0806 µM; under setting [4], 0.0203 µM.
On to “UUUUACGAAGGAUAUACAUUUUUUUUAUUAUUUUCAUUAUUACAUGAGGAUCACCCAUGUAGAAGGUCGAUUUU”, for which the “apparent Kd” value under setting [1] was 0.0243 µM and the “apparent Kd” value under setting [2] was found to be 0.0237 µM.
The like results for “AAAGAGCGAGGAUAUACAUGAGGAUCACCCAUGUGAAGAUGCAUGGUCUGAACGUCUGGUAGAAGGCGUAUGAA” were, in that order, 0.161 µM and 0.182 µM.
The like results for “CGUGCAAAUGUAGGAUAUGGUUAUCUAUGUCUAGUUACUAGACAUAGAUAACCAGAAGGACAUGAGGAUCACCCAUGUAGCACG” were, in that order, 0.0067 µM and 0.0215 µM.
“UUAUGCUGAGAGAAGGUUCAAACUACAUAUUGCACACAUGAGGAUCACCCAUGUUGGUGAAUAAGAAAGGAUAUUUUACUGUAU”: the “apparent Kd” value reads like this: under setting [1], 0.0201 µM; under setting [2], 0.0169 µM.
As to “UAGCAGUGCGGGUAGGAUAUGUAGGGUGGUACAUGAGGAUCACCCAUGUAUCCACCCUUCGACCGGCAGAAGGGCCUGUCACUGC”, the “apparent Kd” value reads like this: under setting [3], 0.022 µM; under setting [4], 0.0226 µM.
“UGGGUAAAUGUAGGAUAUUUAUAUUAAUAGUAUGGAGAAGGACAUGAGGAUCACCCAUGUACAGGGAGUUACCCAUUUCCUCUC”: the “apparent Kd” value was found to be 0.67 µM under setting [1] and 0.662 µM under setting [2].
With “GUCAGCUCGUGAGGAUAUACAUGAUAGAUCGAUUAAUUAAUUAAUUUAACAUGAGGAUCACCCAUGUAGAAGGUACGAGCUGAU”, the “apparent Kd” value by setting is: under setting [1], 0.0616 µM; under setting [2], 0.0452 µM.
On to “CACAGGGAUUCAGGAUAUAUUAGCCGAGGCCGCGUAGAAGGGAAAUCCUGACAUGAGGAUCACCCAUGUUAACCCGCCUUCCAU”, for which the “apparent Kd” value runs as follows: under setting [3], 0.0376 µM; under setting [4], 0.042 µM.
Take “CGGCUACCCAGUAUGGGUAUUUUUACAGAAGGCCAGGCACAUGAGGAUCACCCAUGUCAAGUUUUGGAGGAUAUGUUAGUGUCG”: the “apparent Kd” value runs as follows: under setting [3], 0.00558 µM; under setting [4], 0.00425 µM.
In the case of “AGUGUCAUCGAGAAGGCCUUAACAUGAGGAUCACCCAUGUUAUAACAUGGGAGGAUAUCGAUGAUACAGCUACGUUUCGUAGCA”, the “apparent Kd” value stood at 0.286 µM under setting [3] and 0.0182 µM under setting [4].
Consider “UGCUGGGAAUCAGGAUAUACGUGGUAUCCUGAGCACAUGAGGAUCACCCAUGUAGAAGGGAUUCCGCGGUGAGAUUCCGAAACA”, for which the “apparent Kd” value is, setting by setting: under setting [1], 0.00497 µM; under setting [2], 0.00545 µM.
In the same order, the values of “UGAUAACAUGUAGGAUAUCCAGCAUUGACCAUCGGAGAAGGACAUGAGGAUCACCCAUGUACCGAUACAAUGGGAUAACGCAAU” are 0.0154 µM and 0.018 µM.
The like results for “ACAUGAGGAUCACCCAUGUAAUGAUGGGUACUAUAUUAUUCGUAGGAUAUCGUUGUUAGUUUGUUCGAGAAGGACGUUUGCCUU” were, in that order, 1.22 µM and 1.2 µM.
For “GUUUAGUGAGGAUAUGUGGCGUCGAUCGAGCGCGGUCUGCUACAGAAGGCACAUGAGGAUCACCCAUGUUUCUC”, the “apparent Kd” value runs as follows: under setting [1], 0.258 µM; under setting [2], 0.371 µM.
With “AUCAUGUCAGGAUAUGUGAUAUGGAUCUUCGGAUCAAGUUCACAGAAGGGACAUGAGGAUCACCCAUGUCGAAC”, the “apparent Kd” value worked out at 0.0506 µM under setting [1] and 0.0917 µM under setting [2].
In the same order, the values of “AACAGGUGAGGAUAUCGAACAACAACAACAACAACAACAAACGAGAAGGCACAUGAGGAUCACCCAUGUAAGAA” are 0.02 µM and 0.0175 µM.
“AAGUAUAGAGGAUAUAGUAGUUACAACAUGAGGAUCACCCAUGUUCUUCAUAACGUAGUUCUAGAAGGCUGAUAAA”: the “apparent Kd” value by setting is: under setting [1], 0.183 µM; under setting [2], 0.271 µM.
For the sequence “AGCAUGUUUACAUGAGGAUCACCCAUGUUUUUUAAGGAUAUCAGAAGGUACAUUUUGAGUUAGAGUAAGGAUAUGAUAUAUGCG”, the “apparent Kd” value is, setting by setting: under setting [3], 0.0119 µM; under setting [4], 0.00882 µM.
As to “AUUCAGUCAGGAUAUCGUUAAUUUAAUUGUUUGUUUUAGUUCGAGAAGGGACAUGAGGAUCACCCAUGUACUUA”, the “apparent Kd” value amounted to 0.0259 µM under setting [1] and 0.0273 µM under setting [2].
For “GGUGCGUUUGUGAGGAUAUGCUGGUCCUUGGUUCGGCAGAAGGCACAUGAGGAUCACCCAUGUGGUGUCGUACC”, the “apparent Kd” value reads like this: under setting [1], 0.0167 µM; under setting [2], 0.0488 µM.
Take “UUGGACGUCGUAGGAUAUGUAGGAUAUCCCUACAUGAGGAUCACCCAUGUUGACAUGGAAGAAGGACAGAAGGACGAUGUCCAU”: the “apparent Kd” value is, setting by setting: under setting [3], 0.105 µM; under setting [4], 0.0118 µM.
On to “GCAUGUCUUAAGGAUAUGCUUUGGCGUGAGCCGGCAGAAGGUAAGACAUGAGGAUCACCCAUGUUUUCCUAAAA”, for which the “apparent Kd” value reads like this: under setting [1], 0.0205 µM; under setting [2], 0.14 µM.
In the case of “AAACACGGACAUGAGGAUCACCCAUGUGGCGAAAGCCUUGGAAGAAGGCCGAUAGCAAAGCUAUCGGAGGAUAUUCAUACCGUG”, the “apparent Kd” value is 0.0172 µM under setting [3] and 0.00578 µM under setting [4].
As for “UUACUCAUGUAAGGAUAUGCAGCCGUUUCGGCUGCAGAAGGUACUAUAAUACAUGAGGAUCACCCAUGUCUUUUUAAUUUUUAU”, the “apparent Kd” value under setting [3] came to 0.0887 µM and the “apparent Kd” value under setting [4] was 0.0404 µM.
As for “UUUGUUUUGGUAGGAUAUACUUUUAUUUUCUCUUUCCUUACAUGAGGAUCACCCAUGUUUACAUUGUAGAAGGACCACUUUGUU”, the “apparent Kd” value was 0.0208 µM under setting [1] and 0.0188 µM under setting [2].
Regarding “UCAUGGUAGCAGGAUAUGCUAUUUAUUUUUUAUGCAGAAGGGCUUACAUGAGGAUCACCCAUGUGUUAGGUUUA”, the “apparent Kd” value under setting [1] stood at 0.113 µM and the “apparent Kd” value under setting [2] is 0.0252 µM.
Take “GGGUUUGGAGGAUAUACAAUGGGUUUGGGAAACCGGGCCCUACAUGAGGAUCACCCAUGUAGAAGGCCGGGCCC”: the “apparent Kd” value by setting is: under setting [1], 0.0148 µM; under setting [2], 0.0158 µM.
The like results for “GGGUGCUCACCGCCUUAACAUGAGGAUCACCCAUGUGGAGUGCAGGAUAUACGUCUCUAUCAUACGUAGAAGGGCACCGCGCAG” were, in that order, 0.00545 µM and 0.0059 µM.
For “AUAAAACAUGAGGAUCACCCAUGUCAGUUAUCAUGAGGAUAUCCGCCGACCCGGGCGUAAGGAGAAGGCAUAUAAU”, the “apparent Kd” value by setting is: under setting [3], 0.0393 µM; under setting [4], 0.0201 µM.
Regarding “CGUGCUUAUGUAGGAUAUGGUUAUCUAUGUCUAGUUACUAGACAUAGAUAACCAGAAGGACAUGAGGAUCACCCAUGUAGCACG”, the “apparent Kd” value is 0.0146 µM under setting [1] and 0.0258 µM under setting [2].
With “UUUUAACAUGAGGAUCACCCAUGUGAGGAUAUCGAUUUUUAUAUUAAUAUUAAUAAAACGAGAAGGCACAUUUU”, the “apparent Kd” value runs as follows: under setting [1], 0.123 µM; under setting [2], 0.0793 µM.
As for “GGCUUGCAGCUAGGAUAUGGGCGAUCACAUGAGGAUCACCCAUGUCAACAUCAAAACAAGAUUAACCAGAAGGAGCCGCGGGUC”, the “apparent Kd” value runs as follows: under setting [3], 0.0213 µM; under setting [4], 0.705 µM.
As to “CGAUGUUAUGCAGGAUAUCUCUCUUGUUUGAGGAGAGAAGGGCAUAGGGAGACAUACGCCUUAUUACAUGAGGAUCACCCAUGU”, the “apparent Kd” value under setting [1] is 0.00883 µM and the “apparent Kd” value under setting [2] worked out at 0.008 µM.
The like results for “UAAUUGUGAGGAUAUUCGUAGUUCACGGAGACGUGAAUUACGGAGAAGGCACAUGAGGAUCACCCAUGUUCCUU” were, in that order, 0.0178 µM and 0.0848 µM.
In the same order, the values of “ACACGUGUGUCAGGAUAUCACACUAAUUGGACUAACUAUAUGAAAGCACAUGAGGAUCACCCAUGUGAGAAGGGACGCCACCUG” are 0.012 µM and 0.00997 µM.
